According to paper PMC6452895 (ChemMedChem, 2019):

Assays:
NCI-H23 = test: Growth inhibition; assay type: cell-based, human; details: NCI-H23, lung cancer, K-Ras G12C
Procedure, shortened: (§1)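 Cancer cell lines were treated with test compound for growth inhibition. Each GI50 is the average of three independent experiments, each run in duplicate.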

HCT116 = test: Growth inhibition; assay type: cell-based, human; details: HCT116, colon cancer, K-Ras G13D
Procedure, shortened: as §1

HME1 = test: Growth inhibition; assay type: cell-based, human; details: HME1, normal mammary epithelial cells, K-Ras WT
Procedure, shortened: (§2)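 GI50 determined for growth of the test compound's target cells; values averaged across three independent experiments, each run in duplicate.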

MDA-MB-231 = test: Growth inhibition; assay type: cell-based, human; details: MDA-MB-231, breast cancer, K-Ras G13D
Procedure, shortened: as §1

ASPC1 = test: Growth inhibition; assay type: cell-based, human; details: ASPC1, pancreatic cancer, K-Ras G12D
Procedure, shortened: as §1

MCF10A = test: Growth inhibition; assay type: cell-based, human; details: normal mammary epithelial cells, K-Ras WT
Procedure, shortened: as §2

SIRT3 = molecular target: T1, SIRT3 (Homo sapiens, UniProt Q9NTG7); test: In vitro SIRT3 deacetylation inhibition, H3K9-Ac peptide substrate; assay type: biochemical; details: read-out: SIRT3 Deacetylation IC50, with 15 min pre-incubation
T1 sequence (Q9NTG7 1-399): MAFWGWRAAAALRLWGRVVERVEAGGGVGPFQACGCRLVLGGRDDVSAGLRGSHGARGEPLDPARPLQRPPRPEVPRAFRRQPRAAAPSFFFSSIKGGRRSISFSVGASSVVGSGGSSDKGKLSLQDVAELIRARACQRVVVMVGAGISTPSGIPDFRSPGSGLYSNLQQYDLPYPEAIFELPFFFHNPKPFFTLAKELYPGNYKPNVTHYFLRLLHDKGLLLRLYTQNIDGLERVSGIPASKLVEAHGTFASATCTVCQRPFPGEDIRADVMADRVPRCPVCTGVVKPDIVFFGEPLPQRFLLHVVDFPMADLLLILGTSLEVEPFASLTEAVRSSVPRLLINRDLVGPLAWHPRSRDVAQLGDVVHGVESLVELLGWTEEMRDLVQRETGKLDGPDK
Procedure, shortened: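 The enzyme was pre-incubated with NAD and test compound for 15 min, then substrate was added to start the deacetylation reaction. IC50 was determined under these pre-incubation conditions.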

GI50 (NCI-H23): 29 ± 6 µM
GI50 (HCT116): 19 ± 1 µM
GI50 (MDA-MB-231): 13 ± 4 µM
GI50 (ASPC1): 24 ± 5 µM
IC50 (SIRT3): > 50 µM
Compound: CCCCCCCCCCCCCC(=S)NCCCCC(NC(=O)OCc1ccccc1)C(=O)Nc1ccccc1 (stereo not shown) [TM]
GI50 (HME1): > 50 µM
GI50 (MCF10A): > 50 µM
